{
  "source": "ChEMBL document CHEMBL3045365",
  "about": "“Chemical composition and antifungal activity of Salvia macrochlamys and Salvia recognita essential oils” (2006)",
  "key": {"[1]": {"test_system": "Colletotrichum fragariae", "test": "Antifungal activity against Colletotrichum fragariae assessed as growth inhibition at 4 uL in 2 mM acetone by direct bioautography", "type": "functional", "how_it_was_run": "(§1)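 Standards applied at 2 mM in 4 μL acetone onto silica TLC plates and tested by direct bioautography against each Colletotrichum species. Activity read as clear inhibitory zone size (mm), reported as mean ± SEM. Technical-grade fungicides at 2 mM in 2 μL EtOH served as internal standards. Runs repeated multiple times in dose- and non-dose-response formats.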"}, "[2]": {"test_system": "Colletotrichum acutatum", "test": "Antifungal activity against Colletotrichum acutatum assessed as growth inhibition at 4 uL in 2 mM acetone by direct bioautography", "type": "functional", "how_it_was_run": "as §1"}, "[3]": {"test_system": "Colletotrichum gloeosporioides", "test": "Antifungal activity against Colletotrichum gloeosporioides assessed as growth inhibition at 4 uL in 2 mM acetone by direct bioautography", "type": "functional", "how_it_was_run": "as §1"}, "[4]": {"test_system": "Colletotrichum fragariae", "test": "Antifungal activity against Colletotrichum fragariae assessed as growth inhibition at 2 uL in 2 mM EtOH by direct bioautography"}, "[5]": {"test_system": "Colletotrichum gloeosporioides", "test": "Antifungal activity against Colletotrichum gloeosporioides assessed as growth inhibition at 2 uL in 2 mM EtOH by direct bioautography"}, "[6]": {"test_system": "Colletotrichum acutatum", "test": "Antifungal activity against Colletotrichum acutatum assessed as growth inhibition at 2 uL in 2 mM EtOH by direct bioautography"}},
  "data": [
    {"smiles": "CC1(C)[C@H]2CC[C@]1(C)[C@H](O)C2", "note": "[(-)-BORNEOL]", "values": [
      {"measurement": "inhibition zone (IZ)", "setting": "[1]", "value": 0, "unit": "mm"},
      {"measurement": "inhibition zone (IZ)", "setting": "[2]", "value": 0, "unit": "mm"},
      {"measurement": "inhibition zone (IZ)", "setting": "[3]", "value": 0, "unit": "mm"}
    ]},
    {"smiles": "CC1(C)[C@H]2CC[C@]1(C)C(=O)C2", "note": "[(-)-CAMPHOR]", "values": [
      {"measurement": "inhibition zone (IZ)", "setting": "[1]", "value": 0, "unit": "mm"},
      {"measurement": "inhibition zone (IZ)", "setting": "[2]", "value": 0, "unit": "mm"},
      {"measurement": "inhibition zone (IZ)", "setting": "[3]", "value": 0, "unit": "mm"}
    ]},
    {"smiles": "CO/C=C(/C(=O)OC)c1ccccc1Oc1cc(Oc2ccccc2C#N)ncn1", "note": "[AZOXYSTROBIN]", "values": [
      {"measurement": "inhibition zone (IZ)", "setting": "[4]", "value": 19.33, "unit": "mm"},
      {"measurement": "inhibition zone (IZ)", "setting": "[5]", "value": 28.33, "unit": "mm"},
      {"measurement": "inhibition zone (IZ)", "setting": "[6]", "value": 24.33, "unit": "mm"}
    ]},
    {"smiles": "CCCCNC(=O)n1c(NC(=O)OC)nc2ccccc21", "note": "[BENOMYL]", "values": [
      {"measurement": "inhibition zone (IZ)", "setting": "[4]", "value": 18.33, "unit": "mm"},
      {"measurement": "inhibition zone (IZ)", "setting": "[5]", "value": 19.33, "unit": "mm"},
      {"measurement": "inhibition zone (IZ)", "setting": "[6]", "value": 18, "unit": "mm"}
    ]},
    {"smiles": "CC1(C)C2CCC1(C)C(O)C2", "note": "(stereo not drawn) [BORNEOL]", "values": [
      {"measurement": "inhibition zone (IZ)", "setting": "[1]", "value": 0, "unit": "mm"},
      {"measurement": "inhibition zone (IZ)", "setting": "[2]", "value": 0, "unit": "mm"},
      {"measurement": "inhibition zone (IZ)", "setting": "[3]", "value": 0, "unit": "mm"}
    ]},
    {"smiles": "CC12CCC(CC1=O)C2(C)C", "note": "(stereo not drawn) [CAMPHOR]", "values": [
      {"measurement": "inhibition zone (IZ)", "setting": "[1]", "value": 0, "unit": "mm"},
      {"measurement": "inhibition zone (IZ)", "setting": "[2]", "value": 0, "unit": "mm"},
      {"measurement": "inhibition zone (IZ)", "setting": "[3]", "value": 0, "unit": "mm"}
    ]},
    {"smiles": "O=C1C2CC=CCC2C(=O)N1SC(Cl)(Cl)Cl", "note": "(stereo not drawn) [CAPTAN]", "values": [
      {"measurement": "inhibition zone (IZ)", "setting": "[4]", "value": 15, "unit": "mm"},
      {"measurement": "inhibition zone (IZ)", "setting": "[5]", "value": 10.33, "unit": "mm"},
      {"measurement": "inhibition zone (IZ)", "setting": "[6]", "value": 14.67, "unit": "mm"}
    ]},
    {"smiles": "Cc1ccc(C(C)C)cc1O", "note": "[CARVACROL]", "values": [
      {"measurement": "inhibition zone (IZ)", "setting": "[1]", "value": 3.4, "unit": "mm"},
      {"measurement": "inhibition zone (IZ)", "setting": "[2]", "value": 4.5, "unit": "mm"},
      {"measurement": "inhibition zone (IZ)", "setting": "[3]", "value": 3.5, "unit": "mm"}
    ]},
    {"smiles": "Cc1cc(C2CC2)nc(Nc2ccccc2)n1", "note": "[CYPRODINIL]", "values": [
      {"measurement": "inhibition zone (IZ)", "setting": "[4]", "value": 30.33, "unit": "mm"},
      {"measurement": "inhibition zone (IZ)", "setting": "[5]", "value": 29.33, "unit": "mm"},
      {"measurement": "inhibition zone (IZ)", "setting": "[6]", "value": 29.33, "unit": "mm"}
    ]},
    {"smiles": "CC12CCC(CC1)C(C)(C)O2", "note": "[EUCALYPTOL]", "values": [
      {"measurement": "inhibition zone (IZ)", "setting": "[1]", "value": 0, "unit": "mm"},
      {"measurement": "inhibition zone (IZ)", "setting": "[2]", "value": 0, "unit": "mm"},
      {"measurement": "inhibition zone (IZ)", "setting": "[3]", "value": 0, "unit": "mm"}
    ]},
    {"smiles": "Cc1ccc(C(C)C)c(O)c1", "note": "[THYMOL]", "values": [
      {"measurement": "inhibition zone (IZ)", "setting": "[1]", "value": 0, "unit": "mm"},
      {"measurement": "inhibition zone (IZ)", "setting": "[2]", "value": 0, "unit": "mm"},
      {"measurement": "inhibition zone (IZ)", "setting": "[3]", "value": 0, "unit": "mm"}
    ]}
  ]
}
